The values below come from ChEMBL document CHEMBL1148650, “Synthesis and pharmacological evaluation of novel nitrobenzenic thromboxane modulators as antiplatelet agents acting on both the alpha and beta isoforms of the human thromboxane receptor” (J Med Chem, 2006).

For test [1], the target named is T1, Thromboxane A2 receptor (Homo sapiens) (UniProt P21731).
T1 sequence (whole entry): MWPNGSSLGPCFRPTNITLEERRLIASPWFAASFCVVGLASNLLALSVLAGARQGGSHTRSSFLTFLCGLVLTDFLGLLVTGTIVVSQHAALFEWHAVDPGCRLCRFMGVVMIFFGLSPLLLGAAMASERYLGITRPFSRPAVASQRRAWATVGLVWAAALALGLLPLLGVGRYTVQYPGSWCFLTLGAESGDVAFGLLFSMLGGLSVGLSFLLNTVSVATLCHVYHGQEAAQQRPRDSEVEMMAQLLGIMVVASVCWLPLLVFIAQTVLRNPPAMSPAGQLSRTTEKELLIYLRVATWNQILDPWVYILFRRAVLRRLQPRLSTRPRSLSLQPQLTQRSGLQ
Kind of test: Selectivity index, IC50 for TPalpha/IC50 for TPbeta in COS7 cells. Format: cell-based. Particulars: COS-7. In short, it runs like this:
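Binding used 5 × 10^5 cells in 25 mM HEPES/125 mM NaCl/10 µM indomethacin, pH 7.4, with 10 nM [3H]SQ29,548 and compound at 10^-6 to 10^-11 M, in triplicate, for 30 min at 37 °C. Nonspecific binding: 10 µM unlabeled SQ29,548. Bound ligand was counted after filtration. Index = IC50 TPα/IC50 TPβ.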

Test [2] has as its target T2, Thromboxane A2 receptor (Homo sapiens, UniProt P21731).
T2 sequence (P21731 whole entry): T1 sequence (whole entry)
Kind of test: Activity at TPalpha (short isoform) receptor expressed in HEK293 cells assessed as ability to antagonize U46619-mediated calcium ion mobilization. The class given is functional, cell-based. An outline of the steps: (§1)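 HEK293 cells stably overexpressing human TPα or TPβ. Cells were loaded 1 h with Fluo-4/AM (5 µg/mL) and washed in Krebs-HEPES pH 7.4 (150 000 cells/well). Compound (10^-5 to 10^-8 M final) was added 10 min before 1 µM U46619. Fluo-4 signal was calibrated by Triton X-100 and then EGTA (Kd 385 nM) for [Ca2+]i. IC50 is the concentration halving the [Ca2+]i rise.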

The target of test [3] is T2, Thromboxane A2 receptor. Kind of test: Activity at TPbeta (long isoform) receptor expressed in HEK293 cells assessed as ability to antagonize U46619-mediated calcium ion mobilization. The class given is functional, cell-based. An outline of the steps:
as §1

In test [4] the target is T1, Thromboxane A2 receptor (Homo sapiens). As to the kind of experiment: Selectivity index, IC50 for TPalpha/IC50 for TPbeta in HEK293 cells. The class given is functional, cell-based. In short, it runs like this:
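Ratio of IC50 TPα to IC50 TPβ, both from the calcium assay in stably transfected HEK293 cells. Fluo-4-loaded cells were preincubated 10 min with compound (10^-5 to 10^-8 M), then stimulated with 1 µM U46619. IC50 is the concentration inhibiting 50% of the [Ca2+]i rise.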

Test [5] addresses T2, Thromboxane A2 receptor. As to the kind of experiment: Displacement of [3H]SQ-29548 from TPbeta receptor (long isoform) expressed in COS7 cells. (In general: Loss of bound radioactivity is the signal in a displacement assay; it reports binding, not function.)
Test [6] addresses T2, Thromboxane A2 receptor. As to the kind of experiment: Displacement of [3H]SQ29,548 from TPalpha receptor (short isoform) expressed in COS7 cells.
Test [7] concerns the target T1, Thromboxane A2 receptor (Homo sapiens). As to the kind of experiment: Displacement of [3H]SQ-29548 from TPbeta receptor (long isoform) expressed in COS7 cells at 1 nM. The note with it: COS-7.
Test [8] has the same target. Kind of test: Displacement of [3H]SQ29,548 from TPalpha receptor (short isoform) expressed in COS7 cells at 1 nM. Particulars: COS-7.

With `CCCCCNC(=O)NS(=O)(=O)c1cc([N+](=O)[O-])ccc1Nc1cc(C)cc(C)c1`, the results for the Ratio IC50 in test [1] and in test [4] were 1.55 and 7.03, respectively. Also, the IC50 (as a rule, the concentration at which inhibition is half-maximal) at Thromboxane A2 receptor [2] amounted to 538 nM; on Thromboxane A2 receptor [3], 76.5 nM; at Thromboxane A2 receptor [5], 0.7 nM; at Thromboxane A2 receptor [6] it was 1.08 nM. The Activity in test [7] and in test [8] was 49.7% throughout.
Take `CCCCC/N=C(\NC#N)NS(=O)(=O)c1cc([N+](=O)[O-])ccc1Nc1cc(C)cc(C)c1`: the Activity turned out to be 53.4% in test [7] and 48% in test [8].
Consider `CCCCCNC(=O)NS(=O)(=O)c1cc([N+](=O)[O-])ccc1Nc1cccc(C)c1C`, for which the values for the Activity in test [7] and in test [8] were 39% and 44.6%, respectively.
Take `Cc1ccc(Nc2ccc([N+](=O)[O-])cc2S(=O)(=O)NC(=O)N2CCCCC2)cc1`: the Ratio IC50 in test [1] worked out at 0.68; in test [4], 1.68. In addition, the IC50 on Thromboxane A2 receptor [2] is 64.8 nM; at Thromboxane A2 receptor [3], 38.5 nM; at Thromboxane A2 receptor [5], 0.68 nM; at Thromboxane A2 receptor [6] it was 0.46 nM. Also, the Activity was found to be 54.2% in test [7] and 46.2% in test [8].
For `CCCCCCNC(=O)NS(=O)(=O)c1cc([N+](=O)[O-])ccc1Oc1ccc(C)cc1`, the Ratio IC50 in test [1] amounted to 0.45; in test [4] it was 9. In addition, the IC50 at Thromboxane A2 receptor [2] came to 526 nM; at Thromboxane A2 receptor [3] it was 58.5 nM; at Thromboxane A2 receptor [5] it was 1.58 nM; on Thromboxane A2 receptor [6] it was 0.72 nM. Also, the Activity in test [7] was determined as 46.1%; in test [8], 55.2%.
As for `CCCCCNC(=O)NS(=O)(=O)c1cc([N+](=O)[O-])ccc1Nc1ccc(C)c(C)c1`, the results for the Activity in test [7] and in test [8] were 48.7% and 40.1%, respectively.
With `CCCCCCCNC(=O)NS(=O)(=O)c1cc([N+](=O)[O-])ccc1NC1CCCCC1`, the Ratio IC50 in test [1] was found to be 0.93; in test [4], 1.67. In addition, the IC50 on Thromboxane A2 receptor [2] turned out to be 92.9 nM; at Thromboxane A2 receptor [3] it was 55.5 nM; on Thromboxane A2 receptor [5], 2.68 nM; at Thromboxane A2 receptor [6], 2.5 nM. Further, the Activity came out at 36.4% in test [7] and 29.5% in test [8].
Turning to `CCCCCNC(=O)NS(=O)(=O)c1cc([N+](=O)[O-])ccc1Oc1cccc(C)c1`, the Activity in test [7] stood at 22.8%; in test [8], 20.1%.
As to `Cc1ccc(Nc2ccc([N+](=O)[O-])cc2S(=O)(=O)NC(=O)NC(C)(C)C)cc1`, the figures for the Ratio IC50 in test [1] and in test [4] were 1.35 and 6.01, respectively. The IC50 at Thromboxane A2 receptor [2] was found to be 319 nM; at Thromboxane A2 receptor [3], 53.1 nM; on Thromboxane A2 receptor [5], 0.78 nM; on Thromboxane A2 receptor [6], 1.05 nM. Also, the Activity in test [7] was 53.6%; in test [8], 49.5%.
Turning to `CCCCCNC(=O)NS(=O)(=O)c1cc([N+](=O)[O-])ccc1Nc1cc(C)ccc1C`, the Activity in test [7] came out at 33.1%; in test [8], 28.6%.
Consider `CCCCCNC(=O)NS(=O)(=O)c1cc([N+](=O)[O-])ccc1Sc1ccc(Cl)cc1`, for which the figures for the Activity in test [7] and in test [8] were 21.3% and 24.7%, respectively.
Take `Cc1ccc(Oc2ccc([N+](=O)[O-])cc2S(=O)(=O)NC(=O)NC(C)(C)C)cc1`: the Ratio IC50 in test [1] is 0.71; in test [4], 1.01. Besides, the IC50 at Thromboxane A2 receptor [2] was determined as 58.3 nM; on Thromboxane A2 receptor [3], 57.6 nM; on Thromboxane A2 receptor [5] it was 1.77 nM; on Thromboxane A2 receptor [6], 1.26 nM. Further, the Activity in test [7] amounted to 44.7%; in test [8], 53.3%.
For the molecule `Cc1ccc(Sc2ccc([N+](=O)[O-])cc2S(=O)(=O)NC(=O)NC(C)(C)C)cc1`, the figures for the Ratio IC50 in test [1] and in test [4] were 0.44 and 5.32, respectively. Besides, the IC50 was 294 nM at Thromboxane A2 receptor [2], 55.2 nM on Thromboxane A2 receptor [3], 1.74 nM at Thromboxane A2 receptor [5] and 0.77 nM at Thromboxane A2 receptor [6]. The Activity worked out at 37.7% in test [7] and 47% in test [8].
`CC(C)(C)NC(=O)NS(=O)(=O)c1cc([N+](=O)[O-])ccc1Sc1ccc(Cl)cc1`: the Activity was 31.7% in test [7] and 32.5% in test [8].
Turning to `CCCCCNC(=O)NS(=O)(=O)c1cc([N+](=O)[O-])ccc1Nc1c(C)cccc1C`, the values for the Ratio IC50 in test [1] and in test [4] were 1.03 and 1.71, respectively. Also, the IC50 was determined as 80.7 nM at Thromboxane A2 receptor [2], 47.1 nM on Thromboxane A2 receptor [3], 1.48 nM on Thromboxane A2 receptor [5] and 1.52 nM on Thromboxane A2 receptor [6]. Further, the Activity in test [7] was 54%; in test [8], 36.5%.
In the case of `CCCCCNC(=O)NS(=O)(=O)c1cc([N+](=O)[O-])ccc1Oc1ccc(C)cc1`, the values for the Ratio IC50 in test [1] and in test [4] were 4.02 and 2.52, respectively. The IC50 at Thromboxane A2 receptor [2] was 139 nM; at Thromboxane A2 receptor [3], 55.4 nM; on Thromboxane A2 receptor [5], 0.65 nM; at Thromboxane A2 receptor [6] it was 2.63 nM. The Activity in test [7] stood at 48.5%; in test [8] it was 35.5%.
Take `CCCCNC(=O)NS(=O)(=O)c1cc([N+](=O)[O-])ccc1Oc1ccc(C)cc1`: the values for the Ratio IC50 in test [1] and in test [4] were 1.05 and 10.6, respectively. Besides, the IC50 at Thromboxane A2 receptor [2] was found to be 558 nM; on Thromboxane A2 receptor [3], 52.9 nM; on Thromboxane A2 receptor [5], 0.7 nM; at Thromboxane A2 receptor [6] it was 0.74 nM. The results for the Activity in test [7] and in test [8] were 56% and 55.7%, respectively.
Take `CCCCCNC(=O)NS(=O)(=O)c1cc([N+](=O)[O-])ccc1Nc1ccc(C)cc1`: the Ratio IC50 in test [1] was 0.75; in test [4] it was 3.69. Moreover, the IC50 at Thromboxane A2 receptor [2] came out at 50 nM; on Thromboxane A2 receptor [3], 13.6 nM; on Thromboxane A2 receptor [5], 3.53 nM; on Thromboxane A2 receptor [6], 2.65 nM. Moreover, the Activity came out at 34.2% in test [7] and 39.6% in test [8].
Take `CCCCCNC(=O)NS(=O)(=O)c1cc([N+](=O)[O-])ccc1Nc1ccccc1C`: the Activity in test [7] and in test [8] was 45.3% in each case.
Consider `CCCCC/N=C(\NC#N)NS(=O)(=O)c1cc([N+](=O)[O-])ccc1Nc1ccc(C)cc1`, for which the Activity stood at 27.2% in test [7] and 25.5% in test [8].
For `CCCCCNC(=O)NS(=O)(=O)c1cc([N+](=O)[O-])ccc1Nc1c(C)cc(C)cc1C` the same measures were 27.5% and 27.9%.
Turning to `CCCCCNC(=O)NS(=O)(=O)c1cc([N+](=O)[O-])ccc1Nc1ccc(C)cc1C`, the results for the Activity in test [7] and in test [8] were 39.9% and 42.3%, respectively.
For `CCCCCCCCNC(=O)NS(=O)(=O)c1cc([N+](=O)[O-])ccc1NC1CCCCC1`, in that order: 24.1% and 17.1%.
For `CCCCCNC(=O)NS(=O)(=O)c1cc([N+](=O)[O-])ccc1Sc1ccc(C)cc1`, in that order: 43% and 38.5%.
For `CCCCCNC(=O)NS(=O)(=O)c1cc([N+](=O)[O-])ccc1Sc1ccccc1C`, in that order: 32.7% and 33.4%.
Consider `CCCCCNC(=O)NS(=O)(=O)c1cc([N+](=O)[O-])ccc1Oc1ccccc1C`, for which the Activity in test [7] amounted to 36.8%; in test [8], 35.2%.
For `Cc1ccc(Nc2ccc([N+](=O)[O-])cc2S(=O)(=O)NC(=O)NC2CCCCC2)cc1`, the Activity was determined as 29% in test [7] and 31.1% in test [8].
For the molecule `CCCCCNC(=O)NS(=O)(=O)c1cc([N+](=O)[O-])ccc1Nc1ccc(Cl)cc1`, the figures for the Activity in test [7] and in test [8] were 52.7% and 48.9%, respectively.
For `Cc1cc(Nc2ccc([N+](=O)[O-])cc2S(=O)(=O)NC(=O)NC(C)(C)C)ccc1Br` the same measures were 25% and 28.5%.
